TAAR1 agonist = human TAAR1 agonists, primary screen, Fluo-8 calcium fluorescence, CHO RD-HGA16 cells. vehicle wells 0%, saturating PEA agonist 100%. 0.99% of 360,000 active. activation, % at 3 µM. Trace amine-associated receptor 1 (Homo sapiens), Q96RJ0;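 active = activation above the mean activation of all test compounds in the run plus 3 SD, cut at about 38% in these data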
Target sequence (Q96RJ0 whole entry, looked up): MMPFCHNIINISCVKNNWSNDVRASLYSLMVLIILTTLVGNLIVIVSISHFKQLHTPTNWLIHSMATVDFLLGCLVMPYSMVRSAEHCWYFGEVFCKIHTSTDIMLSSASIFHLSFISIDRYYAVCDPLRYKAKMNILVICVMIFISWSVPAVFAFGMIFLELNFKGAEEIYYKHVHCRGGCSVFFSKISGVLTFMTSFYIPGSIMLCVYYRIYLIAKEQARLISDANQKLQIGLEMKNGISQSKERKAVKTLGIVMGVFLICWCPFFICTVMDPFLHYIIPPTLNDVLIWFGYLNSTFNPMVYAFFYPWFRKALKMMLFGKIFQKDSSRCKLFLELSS
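Test system: RD-HGA16 (CHO) cells co-expressing Gα16 and hTAAR1; dosing: one-point dosing at 3 µM (nominal); timing: 17-24 h seeding, 75 min 37 °C dye, 30 min RT; signal: kinetic Fluo-8 calcium fluorescence; read-out basis: % activation relative to PEA EC100 response; controls: DMSO and PEA EC100; replicates: n 1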
TAAR1 antag = human TAAR1 antagonists, primary screen, Fluo-8 calcium fluorescence, CHO RD-HGA16 cells. 1.5% of 360,000 active. AID 624466, 2012. inhibition, % at 3 µM. antagonist;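 active = inhibition above a per-plate cutoff, the mean inhibition of test compounds on that plate plus 3 SD, cut at about 49% in these data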
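Assay system: CHO-derived RD-HGA16 cells stably expressing human TAAR1 plus Gα16. Timing: 140 s kinetic read after compound, 140 s after agonist. Technique: kinetic Fluo-8 calcium fluorescence measurement. Measure: % inhibition of agonist calcium response.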
V1aR counter = agonists of human V1a receptor, primary screen, counter-screen for OXTR agonist project, fluorescence, CHO-V1R cells; AID 2797, 2010; Fluo-8 calcium fluorescence, agonist mode; 0% DMSO, 100% 3 nM vasopressin; activation, % at 3 µM; Vasopressin V1a receptor (Homo sapiens), P37288; 0.25% of 320,000 active;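 active = activation above the mean activation of all tested compounds plus 3 SD, per screening run, cut at about 20% in these data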;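 note: signal is peak over basal fluorescence ratio across a 100 second FLIPR read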
OXTR potentiator = human OXTR potentiators, primary screen, fluorescence, CHO-OTR cells, Fluo-8 calcium | Fluo-8 calcium fluorescence, potentiator mode; 0% = oxytocin EC15, 100% = EC100 | activation, % at 3 µM | 0.061% of 320,000 active | AID 2445, 2010;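 active = activation above that plate's cutoff, the mean activation of tested compounds plus 3 SD, cut at about 6.6% in these data, passing the limit was not always enough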
Target sequence (P30559 whole entry, looked up): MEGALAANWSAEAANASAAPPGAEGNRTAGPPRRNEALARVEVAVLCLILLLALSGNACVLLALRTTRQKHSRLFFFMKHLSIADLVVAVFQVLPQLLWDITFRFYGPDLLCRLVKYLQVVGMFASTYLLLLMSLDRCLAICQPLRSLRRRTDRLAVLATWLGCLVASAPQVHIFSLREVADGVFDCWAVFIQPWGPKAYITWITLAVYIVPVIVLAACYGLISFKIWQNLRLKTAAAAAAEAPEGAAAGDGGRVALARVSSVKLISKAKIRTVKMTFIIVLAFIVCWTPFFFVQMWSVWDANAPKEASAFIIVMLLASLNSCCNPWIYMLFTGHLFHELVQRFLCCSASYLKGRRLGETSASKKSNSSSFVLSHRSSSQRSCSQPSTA
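System: human OTR in CHO cells; Also added: sub-maximal oxytocin, roughly EC15; Timing: compound 6 min at room temperature before oxytocin, 100 s read; Technique: Fluo-8 intracellular calcium fluorescence, ex 470-495, em 515-575 nm; Controls: oxytocin EC15 low and EC100 high; Replication: singlicate.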
OXTR agonist = human OXTR agonists, primary screen, fluorescence, CHO-OTR cells, Fluo-8 calcium. Fluo-8 calcium fluorescence; normalized: DMSO 0%, oxytocin 100%. 0.32% of 320,000 active. activation, % at 3 µM;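 active = activation above the mean of all tested compounds plus 3 SD, cutoff set per screening run, cut at about 20% in these data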;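 note: peak over basal fluorescence ratio from a 100 s FLIPR kinetic read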
TAAR1 ag confirm = human TAAR1 agonists, retest of hits, confirmation, Fluo-8 calcium fluorescence, CHO RD-HGA16 cells | 82% of 2,400 active | activation, % at 3 µM | shares compounds with TAAR1 agonist | scaled: DMSO 0%, maximal phenethylamine 100%;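 active = activation above a cutoff set at the run's mean compound activation plus 3 SD, cut at about 39% in these data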
Ga16 ag counter = nonselective calcium mobilization agonists, CHO-Ga16 cells, counter-screen for hTAAR1 agonist project, cell-based, fluorescence, CHO-Ga16 parental line | shares compounds with TAAR1 agonist | Fluo-8 calcium fluorescence; normalized to maximal ATP response, DMSO zero | activation, % at 3 µM | 50% of 2,400 active;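 active = activation above the run cutoff, the mean activation over all tested wells plus 3 SD, cut at about 12% in these data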
TAAR1 desensitize = TAAR1 desensitization by agonist hits, confirmation, counter-screen for TAAR1 agonist project, cell-based, fluorescence, tachyphylaxis; shares compounds with TAAR1 agonist; CHO RD-HGA16 hTAAR1, Fluo-8 calcium, beta-PEA response inhibition; inhibition, % at 3 µM; 46% of 2,400 active; AID 651951, 2012;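 active = inhibition above the run cutoff, the mean inhibition of all test compounds plus 3 SD, cut at about 49% in these data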;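 note: beta-PEA stimulus applied at its EC80; loss of beta-PEA calcium signal after compound pretreatment read as receptor desensitization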
Ga16 antag count = inhibition of ATP-evoked calcium response in CHO-Ga16 cells, counter-screen for TAAR1 agonist project, cell-based, fluorescence; inhibition, % at 3 µM; shares compounds with TAAR1 agonist; 39% of 2,400 active; CHO-Ga16 ATP-induced calcium, Fluo-8 fluorescence;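 active = inhibition above the plate's mean compound inhibition plus 3 SD, computed per plate, cut at about 22% in these data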
Numbers stand for hits; . = inactive; / = no result shown. Only some compounds are listed: those with a hit (about 2.3% of all), similar ones and a draw of the others.

SMILES	TAAR1 agonist	TAAR1 antag	V1aR counter	OXTR potentiator	OXTR agonist	TAAR1 ag confirm	Ga16 ag counter	TAAR1 desensitize	Ga16 antag count
CC(CCc1ccccc1)NCC#N (stereo unspecified)	52.7	.	.	.	.	51.3	.	.	.
CCCCCNC(=O)C1CC=CCC1C(=O)O (stereo unspecified)	49.0	.	.	.	.	.	.	.	.
c1ccc(NCCc2ccccn2)cc1	.	.	/	/	/	/	/	/	/
CC(=O)Nc1cccc(-c2ccnc3c2CC(C(=O)NCc2cccs2)O3)c1 (stereo unspecified)	.	.	/	/	/	/	/	/	/
COc1ccc(CNCCc2ccccc2)cc1OCC(N)=O	52.0	.	.	.	.	75.5	.	.	.
c1ccc(CCNCc2cccs2)nc1	52	.	/	/	/	66	.	.	.
NC(Cc1ccc(Cl)cc1)c1csc(NC(=O)NCCc2ccccc2)n1 (stereo unspecified)	74.6	68.2	/	/	/	60.3	30.4	62.8	51.4
O=C(O)[C@H]1CCCC[C@H]1C(=O)NCCc1ccccc1	85.0	85.2	.	.	.	96.8	.	92.0	.
O=[N+]([O-])c1ccc(-c2nn(-c3ccccc3)cc2/C=N/n2c(-c3ccncc3)n[nH]c2=S)cc1	.	.	.	.	.	/	/	/	/
CN[C@H]1C[C@H]2c3[nH]c4ccccc4c3CCN2C(=O)[C@H]1[C@H](C)O	.	.	/	/	/	/	/	/	/
Cc1ccccc1CN1CCN(CC(=O)NC(C)c2ccccc2)CC1 (stereo unspecified)	.	.	.	.	.	/	/	/	/
O=C(CCCN1C(=O)/C(=C\c2cccs2)SC1=S)Nc1ccccn1	.	.	.	.	.	/	/	/	/
C[C@H]1[C@H](c2ccccc2)Oc2cccc(NCCc3ccccc3)c2S(=O)(=O)N1Cc1cccc(F)c1	61	.	/	/	/	41	.	.	.
O=c1c2cn(Cc3ccc(F)cc3)c3ccc(F)cc3c-2nn1Cc1ccc(F)cc1	.	.	/	/	/	/	/	/	/
COc1cccc(-c2cc(C(=O)Nc3cnn(Cc4ccc(F)cc4)c3)no2)c1	46.0	.	.	.	.	.	.	.	23.2
O=S(=O)(CCNCCc1ccccc1)NC1CCCCC1	42.5	.	/	/	/	59.8	.	.	.
O=C(NCc1ccccc1Cl)[C@H]1CCCN1C(=O)[C@H]1CCCN1C(=O)c1cccs1	.	.	/	/	/	/	/	/	/
CN=C(Nc1ccc2c(c1)OCO2)SC1CC(=O)N(c2ccccc2)C1=O (stereo unspecified)	.	.	.	.	.	/	/	/	/
CCCOc1c(OC)cccc1C1CC(=O)Nc2cc3c(cc21)OCCO3 (stereo unspecified)	38.9	.	.	.	.	.	.	.	.
O=C(CNS(=O)(=O)c1ccc(F)c(Cl)c1)NCCc1ccccc1	45.4	.	.	.	.	64.6	.	.	.
Cc1ccccc1CCNC(=O)C1CCC(=O)N(CCc2cccc(F)c2)C1 (stereo unspecified)	.	.	/	/	/	/	/	/	/
COCCn1c(=O)[nH]c2cc(C(=O)Nc3ccc(OC)c(Cl)c3)ccc2c1=O	/	/	.	.	.	/	/	/	/
COc1cc(/C=C/C(=O)NCCc2ccc(S(N)(=O)=O)cc2)ccc1OCC#N	.	.	.	.	.	/	/	/	/
Cc1ccc(S(=O)(=O)Nc2ccc(NC(=O)c3c(F)c(F)c(F)c(F)c3F)cc2)cc1	117.0	66.2	27.3	.	36.7	115.5	71.5	99.7	66.8
c1ccc(CCNCCCOc2cccc3ccccc23)cc1	57.1	.	.	.	.	95.1	26.4	87.0	33.5
SMILES	TAAR1 agonist	TAAR1 antag	V1aR counter	OXTR potentiator	OXTR agonist	TAAR1 ag confirm	Ga16 ag counter	TAAR1 desensitize	Ga16 antag count
COc1cc(/C=C2/SC(=S)N(Cc3ccccc3)C2=O)cc(Cl)c1O	103.3	88.8	64.6	.	70.1	181.7	198.2	101.0	100.2
Cc1ccc(C(=O)NNC(=S)NC(=O)COc2ccccc2)cc1	142	74	.	.	.	130	111	89	68
O=C(Nc1ccc(F)c(Cl)c1)C1CCCC1	.	.	.	.	.	/	/	/	/
COc1cccc(C2C(C(=O)Nc3ccccc3)=C(C)N=c3s/c(=C/c4ccc(OCC(=O)O)cc4)c(=O)n32)c1 (stereo unspecified)	.	.	.	.	.	/	/	/	/
Fc1ccccc1-c1nc(-c2ccc(-c3nn[nH]n3)cc2)no1	51.0	.	.	.	.	.	15.8	.	.
Cc1onc(-c2ccccc2)c1C(=O)NC(C)CCc1ccccc1 (stereo unspecified)	.	.	.	.	.	/	/	/	/
Cc1cc(Br)c2nc(-c3ccccc3)c(Cc3cccc(Cl)c3)n2c1	.	.	/	/	/	/	/	/	/
COc1ccc(C2=NOC(Cn3nc(-c4ccccc4)cc3C(=O)NCc3ccc(C)cc3)C2)cc1 (stereo unspecified)	.	.	.	.	.	/	/	/	/
CC1(C(=O)Nc2ccc3[nH]ncc3c2)CCN1C(=O)C/C=C/c1ccccc1 (stereo unspecified)	.	.	/	/	/	/	/	/	/
C#CCOCCOCCOCCNc1nc(N2CCN(C(=O)CCCCCCCCCCNC(=O)[C@@H](CCC(=O)O)n3cc(CCCCCN)nn3)CC2)nc(N2CCN(C(=O)CCCCCCCCCCNC(=O)[C@H](CO)n3cc(CCCCCN)nn3)CC2)n1	/	/	.	.	.	/	/	/	/
COc1ccc(-c2nn(-c3ccccc3)cc2C(=O)NC(=S)NNC(=O)c2ccncc2)cc1	101.1	56.3	.	.	.	81.7	74.0	75.7	69.9
COc1ccccc1NS(=O)(=O)c1ccc(C)c(C(=O)NCC(c2cccs2)N2CCOCC2)c1 (stereo unspecified)	.	.	/	/	/	/	/	/	/
O=C(O)C1C2CCC(C2)C1C(=O)Nc1cc(F)ccc1F (stereo unspecified)	.	.	.	.	.	/	/	/	/
CC(=NCCc1ccccc1)C1=C(O)C(c2ccccc2)OC1=O (stereo unspecified)	73.0	.	.	.	.	77.0	.	.	.

Source: PubChem BioAssay (The Scripps Research Institute Molecular Screening Center)
